Laboratory results as given in ChEMBL document CHEMBL1144182, “Antimicrobial and cytotoxic arylazoenamines. Part III: antiviral activity of selected classes of arylazoenamines” (Bioorg Med Chem, 2008).
Activity calls are given as the source filed them. How the calls were made is not given here.

Experiments:
[1] = Cytotoxicity against mock-infected human MT4 cells assessed as reduction in cell viability after 96 hrs by MTT assay; assay type: cell-based
How it was run: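 Exponentially growing MT-4 cells seeded at 1 × 10^5 cells/mL in RPMI-1640 with 10% FCS, penicillin and streptomycin, with or without serial compound dilutions. Incubated at 37 °C, 5% CO2; viability read by MTT after 96 h. CC50 is the concentration reducing mock-infected cell viability by 50%.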

[2] = Cytotoxicity against mock-infected MDBK cells assessed as reduction in cell viability after 96 hrs by MTT assay; assay type: cell-based, Bos taurus; details: cattle
How it was run: (§1)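 Cytotoxicity run in parallel with the antiviral assays. MDBK seeded at 6 × 10^5 and BHK at 1 × 10^6 cells/mL in maintenance medium with or without serial compound dilutions. Incubated 48–96 h at 37 °C, 5% CO2, then viability read by MTT. CC50 is the concentration reducing mock-infected cell viability by 50%.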

[3] = tested on: Bovine viral diarrhea virus 1; test: Antiviral activity against BVDV infected in MDBK cells assessed as protection against virus-induced cytopathogenicity after 4 days by MTT assay; assay type: functional, organism-based; details: Bovine viral diarrhea virus isolates and strains, 96 h
How it was run: (§2)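 MDBK (BVDV) or BHK-21 (YFV) cells were seeded at 3 × 10^4 or 5 × 10^4 cells/well respectively and grown overnight to confluent monolayers at 37 °C in 5% CO2. Monolayers were infected at m.o.i. 0.01 in serum-free medium. After 1 h, MEM Earle's with 1% FCS was added, with or without serial compound dilutions. After 3–4 days at 37 °C, viability was read by MTT. EC50 was taken as 50% protection from virus-induced cytopathogenicity.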

[4] = Cytotoxicity against mock-infected BHK cells assessed as reduction in cell viability after 96 hrs by MTT assay; assay type: cell-based, Mesocricetus auratus; details: hamster; how it was run: as §1
Yellow fever virus = test: Antiviral activity against YFV infected in BHK21 cells assessed as protection against virus-induced cytopathogenicity after 4 days by MTT assay; assay type: functional, organism-based; details: BHK-21, 96 h; how it was run: as §2
[5] = Cytotoxicity against mock-infected african green monkey Vero76 cells assessed as reduction in cell viability after 96 hrs by MTT assay; assay type: cell-based, Vero; details: chlorocebus sabaeus
Coxsackievirus B2 = test: Antiviral activity against CVB2 infected in Vero76 cells assessed as reduction in virus plaque formation after 4 days by MTT assay; assay type: functional, organism-based; details: Enterovirus B, Vero 76, 96 h
[6] = tested on: Respiratory syncytial virus; test: Antiviral activity against RSV infected in Vero76 cells assessed as reduction in virus plaque formation after 4 days by MTT assay; assay type: functional, organism-based; details: human respiratory syncytial virus, Vero 76, 96 h
Poliovirus 1 = test: Antiviral activity against Sb1 virus infected in Vero76 cells assessed as reduction in virus plaque formation after 4 days by MTT assay; assay type: functional, organism-based; details: Enterovirus C, Sabin, Vero 76, 96 h
[7] = tested on: Human immunodeficiency virus 1; test: Antiviral activity against HIV1 infected in MT4 cells assessed as virus-induced cytopathogenicity after 4 days; assay type: functional, organism-based
Vaccinia virus = test: Antiviral activity against VV infected in Vero76 cells assessed as reduction in virus plaque formation after 4 days by MTT assay; assay type: functional, organism-based; details: Orthopoxvirus vaccinia; Vero 76
[8] = tested on: Vesicular stomatitis virus; test: Antiviral activity against VSV infected in Vero76 cells assessed as reduction in virus plaque formation after 4 days by MTT assay; assay type: functional, organism-based; details: Vero 76

Row | SMILES | CC50 at 96 h [1] [µM] | CC50 at 96 h [2] [µM] | EC50 [3] [µM] | CC50 at 96 h [4] [µM] | EC50 (Yellow fever virus) [µM] | CC50 at 96 h [5] [µM] | EC50 (Coxsackievirus B2) [µM] | EC50 [6] [µM] | EC50 (Poliovirus 1) [µM] | Activity [7] | Activity (Vaccinia virus) | Activity [8]
1 | Brc1ccc(/N=N\C2=C3CCCCN3CCC2)cc1 | 27 | 59 | > 59 | 62 | ≥ 62 | 92 | 10 | > 92 | > 92 | inactive | inactive | inactive
2 | CN1/C(=C\N=N\c2ccc(Cl)cc2)C(C)(C)c2ccccc21 | 55 | 72 | > 72 | 21 | > 21 | > 100 | > 100 | > 100 | > 100 | inactive | inactive | inactive
3 | FC(F)(F)c1cc(/N=N\C2=C3CCCCN3CCC2)ccc1Cl | 19 | 35 | > 35 | 41 | > 41 | > 100 | 64 | > 100 | > 100 | inactive | inactive | inactive
4 | Clc1ccc(/N=N/C=C2\CCCN2Cc2ccccc2)cc1 | 17 | 18 | > 18 | 20 | > 20 | 70 | 23 | > 70 | > 70 | inactive | inactive | inactive
5 | Cc1ccc(/N=N/C2=CN(C)CCC2)cc1 | > 100 | > 100 | > 100 | > 100 | > 100 | 71 | > 71 | > 71 | 25 | inactive | inactive | inactive
6 | O=[N+]([O-])c1ccc(/N=N\C2=C3CCCCN3CCC2)cc1 | 91 | > 100 | 86 | > 100 | ≥ 100 | 100 | 26 | > 100 | > 100 | inactive | inactive | inactive
7 | CN1C=C(/N=N/c2ccc(Cl)c([N+](=O)[O-])c2)CCC1 | 71 | 61 | > 61 | > 100 | > 100 | > 100 | > 100 | > 100 | > 100 | inactive | inactive | inactive
8 | C(=C\N1CCCCC1)/N=N/c1ccccc1 | 2 | 7 | > 7 | 67 | 23 | 15 | 7 | > 15 | > 15 | inactive | inactive | inactive
9 | C(=C\N1CCN(c2ccccn2)CC1)/N=N/c1ccccc1 | 19 | ≥ 100 | > 100 | 75 | > 75 | 22 | 6 | 7 | > 22 | inactive | inactive | inactive
10 | FC(F)(F)c1cc(/N=N/C=C2\CCCN2Cc2ccccc2)ccc1Cl | 20 | 14 | > 14 | 22 | > 22 | 80 | 30 | > 80 | > 80 | inactive | inactive | inactive
